Values after ≈ are worked out from the molar mass of the structure shown.
Columns and labels:
[1] = target: T1, Bromodomain-containing protein 4 (Homo sapiens, UniProt O60885); test: Inhibition of BRD4 BD2 (unknown origin) measured by TR-FRET assay
[2] = target: T1, Bromodomain-containing protein 4; test: Inhibition of BRD4 BD1 (unknown origin) measured by TR-FRET assay
[3] = Lipophilicity, logD of compound at pH 7.4 by Chromatography; format: physicochemical; details: buffer
C-C motif chemokine 2 = C-C motif chemokine 2 (Homo sapiens, UniProt P13500); test: Inhibition of MCP-1 in LPS-stimulated human whole blood incubate for 24 hrs by immuno assay; format: tissue-based
Sequence of C-C motif chemokine 2 (P13500 whole entry): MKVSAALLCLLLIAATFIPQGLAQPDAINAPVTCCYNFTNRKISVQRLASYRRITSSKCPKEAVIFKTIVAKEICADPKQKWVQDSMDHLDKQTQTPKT

[4] = Solubility of the compound in saline by CLND method; format: physicochemical
[5] = Artificial membrane permeability of the compound; format: ADME; details: PAMPA; read-out: permeability
[6] = Solubility of the compound at pH 6.5 in fast state simulated intestinal fluid incubated for 16 hrs by HPLC analysis; format: physicochemical; details: fasted state simulated intestinal fluid
[7] = Intrinsic clearance in rat hepatocytes after 60 mins by LC-MS/MS analysis; format: ADME, cell-based, Hepatocyte; details: 1 h
[8] = Oral bioavailability in Wistar Han rat at 3.1 mg/kg measured upto 24 hrs by LC-MS/MS analysis; format: ADME, organism-based; details: in vivo
Summary of the method: (§1)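 Male Wistar Han rats and beagle dogs were dosed iv as a 1 h infusion in DMSO with 10% (w/v) Kleptose HPB in saline (2%:98% or 5%:95% v/v). Oral doses were given in 1% (w/v) methylcellulose (400 cps) aqueous suspension. Oral values are means of n = 3 and iv values n = 1 unless otherwise noted.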

[9] = Clearance in Wistar Han rat blood at 3.1 mg/kg, po or 1 mg/kg, iv measured upto 24 hrs by LC-MS/MS analysis; format: ADME, organism-based; details: whole blood; summary of the method: as §1
[10] = Intrinsic clearance in dog hepatocytes incubated upto 45 mins by LC-MS/MS analysis; format: ADME, cell-based, Canis lupus familiaris, Hepatocyte; details: 0.75 h
[11] = Intrinsic clearance in human hepatocytes measured after 120 mins by LC-MS/MS analysis; format: ADME, cell-based, Hepatocyte; details: 2 h
[12] = Half-life in Wistar Han rat at 3.1 mg/kg, po or 1 mg/kg, iv measured upto 24 hrs by LC-MS/MS analysis; format: ADME, organism-based; details: in vivo; summary of the method: as §1
[13] = Volume of distribution at steady state in Wistar Han rat at 3.1 mg/kg, po or 1 mg/kg, iv measured upto 24 hrs by LC-MS/MS analysis; format: ADME, organism-based; details: in vivo, read-out: Vdss; summary of the method: as §1
[14] = Unbound clearance in Wistar Han rat blood at 3.1 mg/kg, po or 1 mg/kg, iv measured upto 24 hrs by LC-MS/MS analysis; format: ADME, organism-based; details: in vivo; summary of the method: as §1
[15] = Unbound volume of distribution at steady state in Wistar Han rat at 3.1 mg/kg, po or 1 mg/kg, iv measured upto 24 hrs by LC-MS/MS analysis; format: ADME, organism-based; details: in vivo; summary of the method: as §1
Cytochrome P450 3A4 = Cytochrome P450 3A4 (Homo sapiens, UniProt P08684); test: Inhibition of CYP3A4 (unknown origin); format: ADME
Sequence of Cytochrome P450 3A4 (P08684 whole entry): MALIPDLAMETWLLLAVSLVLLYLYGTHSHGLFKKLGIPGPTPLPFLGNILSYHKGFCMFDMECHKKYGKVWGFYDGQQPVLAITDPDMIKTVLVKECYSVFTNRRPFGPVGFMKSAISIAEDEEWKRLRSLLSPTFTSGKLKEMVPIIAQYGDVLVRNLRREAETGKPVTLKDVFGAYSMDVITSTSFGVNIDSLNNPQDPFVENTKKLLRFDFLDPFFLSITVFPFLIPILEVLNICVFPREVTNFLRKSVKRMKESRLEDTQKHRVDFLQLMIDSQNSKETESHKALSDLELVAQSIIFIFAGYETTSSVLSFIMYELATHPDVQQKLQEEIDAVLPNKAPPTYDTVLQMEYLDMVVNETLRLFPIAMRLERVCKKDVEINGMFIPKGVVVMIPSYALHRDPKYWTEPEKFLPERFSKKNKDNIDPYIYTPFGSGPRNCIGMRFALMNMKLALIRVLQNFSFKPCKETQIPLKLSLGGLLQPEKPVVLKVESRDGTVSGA

[16] = target: Voltage-gated inwardly rectifying potassium channel KCNH2 (Homo sapiens, UniProt Q12809); test: Inhibition of hERG; format: toxicity
Sequence of Voltage-gated inwardly rectifying potassium channel KCNH2 (Q12809 whole entry): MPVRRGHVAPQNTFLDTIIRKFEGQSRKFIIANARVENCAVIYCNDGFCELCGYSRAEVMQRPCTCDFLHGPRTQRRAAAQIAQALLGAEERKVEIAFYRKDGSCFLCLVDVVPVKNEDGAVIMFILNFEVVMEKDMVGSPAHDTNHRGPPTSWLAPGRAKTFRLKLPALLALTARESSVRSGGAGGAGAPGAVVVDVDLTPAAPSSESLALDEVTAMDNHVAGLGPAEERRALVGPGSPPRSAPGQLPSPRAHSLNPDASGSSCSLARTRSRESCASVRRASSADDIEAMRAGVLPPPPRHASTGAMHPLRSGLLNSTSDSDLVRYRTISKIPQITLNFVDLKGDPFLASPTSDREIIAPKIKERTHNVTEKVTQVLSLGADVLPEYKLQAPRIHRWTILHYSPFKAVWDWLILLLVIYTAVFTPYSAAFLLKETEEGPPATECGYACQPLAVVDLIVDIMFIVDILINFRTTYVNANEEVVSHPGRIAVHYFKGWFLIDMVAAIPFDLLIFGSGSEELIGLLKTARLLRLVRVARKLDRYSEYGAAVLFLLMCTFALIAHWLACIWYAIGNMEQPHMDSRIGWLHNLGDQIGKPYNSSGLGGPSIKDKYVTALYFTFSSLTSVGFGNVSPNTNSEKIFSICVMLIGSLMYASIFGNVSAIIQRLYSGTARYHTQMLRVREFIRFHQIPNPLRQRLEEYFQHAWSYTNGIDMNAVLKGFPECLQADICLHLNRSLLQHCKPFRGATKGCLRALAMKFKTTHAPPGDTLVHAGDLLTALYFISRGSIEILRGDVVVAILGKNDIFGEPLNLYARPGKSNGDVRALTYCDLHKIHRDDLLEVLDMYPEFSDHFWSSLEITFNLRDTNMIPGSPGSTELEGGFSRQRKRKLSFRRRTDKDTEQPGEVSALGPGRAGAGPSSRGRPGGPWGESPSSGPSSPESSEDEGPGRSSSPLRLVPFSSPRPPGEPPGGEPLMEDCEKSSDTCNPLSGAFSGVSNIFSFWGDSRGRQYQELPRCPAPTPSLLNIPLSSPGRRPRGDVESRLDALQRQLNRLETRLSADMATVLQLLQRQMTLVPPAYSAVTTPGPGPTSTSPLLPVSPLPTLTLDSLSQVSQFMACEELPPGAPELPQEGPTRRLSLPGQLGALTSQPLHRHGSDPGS

SMILES	IC50 [1]	IC50 [2]	chromatographic logD [3]	IC50 (C-C motif chemokine 2)	solubility kinetic [4]	Papp [5]	further results
CC(=O)N1CCCc2ccccc21	126000 nM	251000 nM	–	–	–	–	–
Cc1noc(C)c1-c1ccccc1	158000 nM	50100 nM	–	–	–	–	–
COC[C@@H](C)n1c(C2CCOCC2)nc2cnc3cc(-c4c(C)noc4C)c(OC)cc3c21	126 nM	39.8 nM	–	–	–	–	–
CCS(=O)(=O)c1ccc2c(c1)C(C(N)=O)=CN(C)C(=O)[C@@H]2C	3160 nM	1580 nM	1.1	2000 nM	82 µg/mL (≈ 254 µM)	1 ×10⁻⁶ cm/s	–
CCOc1ccc2c(c1)C(c1cn[nH]c1)=CN(C)C(=O)[C@@H]2C	3.98 nM	6.31 nM	3.4	25.1 nM	≥ 115 µg/mL	37 ×10⁻⁶ cm/s	–
CCOc1ccc2c(c1)C(c1cn(C)cn1)=CN(C)C(=O)[C@@H]2C	25.1 nM	31.6 nM	3.6	50.1 nM	117 µg/mL (≈ 376 µM)	69 ×10⁻⁶ cm/s	–
CCS(=O)(=O)c1ccc2c(c1)C(c1cnn(C)c1)=CN(C)C(=O)[C@@H]2C	79.4 nM	39.8 nM	2.8	39.8 nM	≥ 222 µg/mL	14.5 ×10⁻⁶ cm/s	CLH [7]: 2.44 mL/min/g; CLH [10]: < 0.65 mL/min/g; CLH [11]: < 0.45 mL/min/g
COc1cc2c(cc1OC)[C@@H](C)C(=O)N(C)CC2	15800 nM	3980 nM	2.6	–	–	–	–
COc1cc2c(cc1OC)CC(=O)N(C)C=C2	10000 nM	2000 nM	2.6	–	–	–	–
Cc1nnc(C)n1-c1ccccc1	> 50100 nM	> 50100 nM	–	–	–	–	–
CCOc1ccc2c(c1)C(c1cnn(C)c1)=CN(C)C(=O)[C@@H]2C	7.94 nM	10 nM	4.1	20 nM	143 µg/mL (≈ 459 µM)	57 ×10⁻⁶ cm/s	CLH [7]: 72.36 mL/min/g; CLH [10]: < 0.65 mL/min/g; CLH [11]: 9.14 mL/min/g
COc1cc2c(cc1OC)[C@H](C)C(=O)N(C)CC2	158000 nM	63100 nM	2.5	–	–	–	–
CCOc1ccc2c(c1)C(c1c[nH]c(C)n1)=CN(C)C(=O)[C@@H]2C	20 nM	12.6 nM	3.1	15.8 nM	≥ 135 µg/mL	40 ×10⁻⁶ cm/s	–
Cc1cc(-c2ccccc2)cn(C)c1=O	10000 nM	3160 nM	–	–	–	–	–
CCOc1ccc2c(c1)C(c1c[nH]cn1)=CN(C)C(=O)[C@@H]2C	10 nM	10 nM	2.7	50.1 nM	≥ 131 µg/mL	46 ×10⁻⁶ cm/s	–
CCOc1ccc2c(c1)C(n1ccnc1)=CN(C)C(=O)C2C (racemic)	25100 nM	39800 nM	4.3	–	≥ 65 µg/mL	58 ×10⁻⁶ cm/s	–
CCOc1ccc2c(c1)C(c1cc[nH]n1)=CN(C)C(=O)C2C (racemic)	20 nM	31.6 nM	3.8	126 nM	≥ 99 µg/mL	54 ×10⁻⁶ cm/s	–
CCS(=O)(=O)c1ccc2c(c1)C(c1ccccc1)=CN(C)C(=O)C2C (racemic)	501 nM	251 nM	5.1	1580 nM	≥ 146 µg/mL	100 ×10⁻⁶ cm/s	–
CCS(=O)(=O)c1ccc2c(c1)C(c1ccncc1)=CN(C)C(=O)C2C (racemic)	1580 nM	631 nM	2.8	1260 nM	128 µg/mL (≈ 359 µM)	35 ×10⁻⁶ cm/s	–

Continued, in another order:

IC50 [1]	IC50 [2]	chromatographic logD [3]	IC50 (C-C motif chemokine 2)	solubility kinetic [4]	Papp [5]	SMILES	further results
25.1 nM	15.8 nM	0.8	39.8 nM	–	0.8 ×10⁻⁶ cm/s	C[C@H]1C(=O)N(C)C=C(c2cn[nH]c2)c2cc([C@H](O)CO)ccc21	solubility at 16 h [6]: > 1000 µg/mL; CLH [7]: < 0.8 mL/min/g; bioavailability [8]: 19%; clearance [9]: 43 mL/min/kg; CLH [10]: < 0.65 mL/min/g; CLH [11]: 0.52 mL/min/g; half-life [12]: 24.6 min; Vd [13]: 1 L/kg; CL free [14]: 75 mL/min/kg; Vduss [15]: 1.8 L/kg
794 nM	316 nM	4	1000 nM	≥ 128 µg/mL	84 ×10⁻⁶ cm/s	COCCOc1ccc2c(c1)C=CN(C)C(=O)[C@@H]2C	–
251 nM	79.4 nM	3.4	158 nM	≥ 131 µg/mL	15 ×10⁻⁶ cm/s	CCS(=O)(=O)c1ccc2c(c1)C(C)=CN(C)C(=O)[C@@H]2C	CLH [7]: 1.18 mL/min/g; CLH [10]: 0.77 mL/min/g; CLH [11]: < 0.45 mL/min/g
1580 nM	398 nM	2.6	1000 nM	≥ 108 µg/mL	24 ×10⁻⁶ cm/s	C[C@H]1C(=O)N(C)C=Cc2cc(CCO)ccc21	–
50100 nM	12600 nM	3.4	–	–	–	COc1cc2c(cc1OC)[C@H](C)C(=O)N(C)C=C2	–
1580 nM	631 nM	4.3	–	–	88 ×10⁻⁶ cm/s	COc1ccc2c(c1)C=CN(C)C(=O)[C@@H]2C	–
31.6 nM	20 nM	1.5	39.8 nM	≥ 185 µg/mL	< 0.3 ×10⁻⁶ cm/s	Cc1nc(C2=CN(C)C(=O)[C@H](C)c3ccc(OCCO)cc32)c[nH]1	–
2000 nM	398 nM	1.1	1000 nM	≥ 101 µg/mL	2.7 ×10⁻⁶ cm/s	C[C@H]1C(=O)N(C)C=Cc2cc(C(O)CO)ccc21 (some centres not stated)	–
100 nM	31.6 nM	1.4	31.6 nM	≥ 208 µg/mL	< 0.3 ×10⁻⁶ cm/s	C[C@H]1C(=O)N(C)C=C(c2cnn(C)c2)c2cc(C(CO)CO)ccc21	–
631 nM	158 nM	3.3	398 nM	≥ 142 µg/mL	77.5 ×10⁻⁶ cm/s	C[C@H]1C(=O)N(C)C=Cc2cc(CN3CCOCC3)ccc21	CLH [7]: 23.76 mL/min/g; CLH [10]: 3.37 mL/min/g; CLH [11]: < 0.45 mL/min/g
2000 nM	398 nM	1.2	631 nM	≥ 209 µg/mL	3 ×10⁻⁶ cm/s	C[C@H]1C(=O)N(C)C=Cc2cc(C(CO)CO)ccc21	–
631 nM	200 nM	5.9	–	–	73 ×10⁻⁶ cm/s	CCc1ccc2c(c1)C=CN(C)C(=O)[C@@H]2C	–
1260 nM	398 nM	1.3	631 nM	≥ 142 µg/mL	4.2 ×10⁻⁶ cm/s	C[C@H]1C(=O)N(C)C=Cc2cc(OC(CO)CO)ccc21	–
631 nM	158 nM	3.4	–	≥ 139 µg/mL	89 ×10⁻⁶ cm/s	COc1cc2c(cc1OC)[C@@H](C)C(=O)N(C)C=C2	IC50 (Cytochrome P450 3A4): > 39800 nM; solubility at 16 h [6]: > 1000 µg/mL; IC50 [16]: > 50100 nM; CLH [7]: 6.35 mL/min/g; CLH [10]: 2.64 mL/min/g; CLH [11]: < 0.45 mL/min/g
316 nM	63.1 nM	5.4	631 nM	≥ 111 µg/mL	71 ×10⁻⁶ cm/s	C[C@H]1C(=O)N(C)C=Cc2cc(CC3CCOCC3)ccc21	–
7940 nM	501 nM	1.5	1580 nM	≥ 97 µg/mL	36 ×10⁻⁶ cm/s	C[C@H]1C(=O)N(C)C=Cc2cc(CN3CCCC3)ccc21	–
1000 nM	501 nM	5	3160 nM	≥ 120 µg/mL	70 ×10⁻⁶ cm/s	CCOc1ccc2c(c1)C=CN(C)C(=O)C2C (racemic)	–
1260 nM	200 nM	3.1	398 nM	–	42 ×10⁻⁶ cm/s	CCS(=O)(=O)c1ccc2c(c1)C=CN(C)C(=O)[C@@H]2C (racemic)	–
794 nM	251 nM	3.6	631 nM	≥ 131 µg/mL	74 ×10⁻⁶ cm/s	CC1C(=O)N(C)C=Cc2cc(OCC(C)(C)O)ccc21 (racemic)	–
5010 nM	1580 nM	4.3	5010 nM	≥ 86 µg/mL	100 ×10⁻⁶ cm/s	C[C@H]1C(=O)N(C)C=Cc2ccccc21 (racemic)	–
